Experimental data pooled from the literature.
Compare with care: the assays were run in different laboratories.
Target: Transient receptor potential cation channel subfamily M member 6 (TRPM6, Homo sapiens, UniProt Q9BX84)

SMILES | test | conditions | remaining binding [%]
Nc1ncc2c(n1)-c1c([nH]c3ccc(C#CC4CC4)cc13)CCCC2 | binding, competition with immobilised ligand | 1 µM | 75
CN([C@@H]1CCc2c(CC(=O)O)c3cc(S(C)(=O)=O)ccc3n2C1)S(=O)(=O)c1ccc(F)cc1 | cell-free assay, competition with immobilised ligand | 1 µM | 74
COc1ccnn2ncc(-c3ccnc(N(C)C)n3)c12 | binding | 1 µM | 82
CN(C)C(=O)Cn1cc(-c2nc([C@@](C)(c3ccc(-c4cnc(N)nc4)cc3)C3CC3)no2)cn1 | cell-free assay, competition with immobilised ligand | 1 µM | 78
C[C@H]1CCN(c2nccc(-c3cnn4ncccc34)n2)C1 | binding | 1 µM | 94
CNC(=O)[C@@H]1CC[C@@H](n2c(-c3ccc4cnccc4c3)nc3ccc(C(=O)NCc4cccc(C(N)=O)c4)cc32)C1 | binding, competition with immobilised ligand | 1 µM | 83
N#CC1(c2ccccn2)CCN(Cc2cc(C(=O)N3CCCC3)c(=O)n3ccccc23)CC1 | cell-free assay, competition with immobilised ligand | 1 µM | 80
O=C(NCCCN1CCOCC1)c1ccc(Nc2nccc(-c3cc4ccccc4s3)n2)cc1 | binding, competition with immobilised ligand | 1 µM | 100
C[C@@H](c1ccc(-n2cnc3c(N)ncnc32)cc1)N1CCc2nn(C)c(Cc3ccccc3)c2C1=O | binding, competition with immobilised ligand | 0.1 µM | 76
CC1CCCN1c1nccc(-c2cnn3ncccc23)n1 (stereo not drawn) | binding | 1 µM | 100
O=C(c1ccc(Nc2nccc(-c3cc4ccccc4s3)n2)cc1)N1CCC(N2CCCC2)CC1 | binding, competition with immobilised ligand | 1 µM | 100
CN(C)c1ncc(F)c(-c2cnn3ncccc23)n1 | binding | 1 µM | 100
O=C(Nc1c[nH]nc1C(=O)NC1CCNCC1)c1cc(F)cc(F)c1 | binding, competition with immobilised ligand | 1 µM | 88
C[C@H](c1ccc(F)cc1)N(Cc1cccc(C(=O)O)c1)C(=O)c1cnc2ccccc2c1 | cell-free assay, competition with immobilised ligand | 1 µM | 100
N[C@H]1CCN(c2nccc(-c3cnn4ncccc34)n2)C1 | binding | 1 µM | 91
Cc1cnc(Nc2ccc(C(=O)N3CCC(N4CCCC4)CC3)cc2)nc1-c1cc2ccccc2s1 | binding, competition with immobilised ligand | 1 µM | 100
COc1cnc(Nc2cccc(S(N)(=O)=O)c2)nc1N1CCN(c2ccccc2)CC1 | binding, competition with immobilised ligand | 1 µM | 90
COc1ccc2c(c1)O[C@@H](c1ccc(OC)c(OC)c1)C[C@H]2NC(=O)C1(c2ccc3c(c2)OC(F)(F)O3)CC1 | cell-free assay, competition with immobilised ligand | 1 µM | 82
COc1ncc2cc3ccccc3nc2c1C#N | cell-free assay, competition with immobilised ligand | 5 µM | 92
CN(C)c1nccc(-c2cnn3ncccc23)n1 | binding | 1 µM | 100
CS(=O)(=O)N1CCCC(NC(=O)[C@H](CCC2CCCCC2)NC(=O)c2ccc(CNC(=O)c3cnc4ccccn34)cc2)C1 (stereo partly drawn) | cell-free assay, competition with immobilised ligand | 0.1 µM | 100
